This is an account of results in ChEMBL document CHEMBL1121484, “Thrombin inhibitors. 2. Amide derivatives of N alpha-substituted L-arginine” (J Med Chem, 1980).

The target of this assay is Prothrombin (Bos taurus, UniProt P00735). As to the kind of experiment: Bovine thrombin concentration at which clotting time was prolonged 2x over the control. The class given is functional. The settings on record: read-out: I50. The procedure, abridged:
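Clotting assay at 25 °C. The read-out was the time from thrombin addition to clot formation.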
`COC1CCN(C(=O)C(CCCN=C(N)N)NS(=O)(=O)c2cccc3c(N(C)C)cccc23)CC1` (stereo unspecified): the IC50 amounted to 4 µM. The figure for `CCC1CCN(C(=O)C(CCCN=C(N)N)NS(=O)(=O)c2ccc3ccc(=O)oc3c2)CC1` (stereo unspecified) is 20 µM; for `CCCNC(=O)C(CCCN=C(N)N)NS(=O)(=O)c1cccc2c(N(C)C)cccc12` (stereo unspecified) it is 15 µM; for `CCC1CCN(C(=O)C(CCCN=C(N)N)NS(=O)(=O)c2ccc3ccc(C)cc3c2)CC1` (stereo unspecified) it is 0.4 µM. The figure for `CN(C)c1cccc2c(S(=O)(=O)NC(CCCNC(=N)N)C(=O)N3CCSCC3)cccc12` (stereo unspecified) is 2 µM; for `CN(C)c1cccc2c(S(=O)(=O)NC(CCCNC(=N)N)C(=O)NCCc3ccccc3)cccc12` (stereo unspecified) it is 150 µM. Next, `COc1ccc(CNC(=O)C(CCCN=C(N)N)NS(=O)(=O)c2cccc3c(N(C)C)cccc23)cc1` (stereo unspecified): 500 µM; `CCCCN(CC)C(=O)C(CCCN=C(N)N)NS(=O)(=O)c1cccc2c(N(C)C)cccc12` (stereo unspecified): 50 µM; `CCC1CCN(C(=O)C(CCCNC(=N)N)NS(=O)(=O)c2ccc3c(c2)CCCO3)CC1` (stereo unspecified): 15 µM. For `CCCCCCCNC(=O)C(CCCNC(=N)N)NS(=O)(=O)c1cccc2c(N(C)C)cccc12` (stereo unspecified), the IC50 is 100 µM. As for `N=C(N)NCCCC(NS(=O)(=O)c1ccc2ccccc2c1)C(=O)N1CCCCCC1` (stereo unspecified), the IC50 amounted to 20 µM. In the case of `CN(C)c1cccc2c(S(=O)(=O)NC(CCCNC(=N)N)C(=O)NC3CC3)cccc12` (stereo unspecified), the IC50 turned out to be 500 µM. As to `CCC1CCN(C(=O)C(CCCNC(=N)N)NS(=O)(=O)c2ccc3ccc(OC)cc3c2)CC1` (stereo unspecified), the IC50 amounted to 0.1 µM.

Regarding `CN(C)c1cccc2c(S(=O)(=O)NC(CCCN=C(N)N)C(=O)NCc3ccccc3)cccc12` (stereo unspecified), the IC50 came out at 50 µM. The figure for `CCC1CCN(C(=O)C(CCCNC(=N)N)NS(=O)(=O)c2cccc3ccccc23)CC1` (stereo unspecified) is 1 µM. In the case of `CCCCCNC(=O)C(CCCN=C(N)N)NS(=O)(=O)c1cccc2c(N(C)C)cccc12` (stereo unspecified), the IC50 was 130 µM. The figure for `CC1CCN(C(=O)C(CCCN=C(N)N)NS(=O)(=O)c2cccc3c(N(C)C)cccc23)CC1` (stereo unspecified) is 0.3 µM; for `COc1ccc2cc(S(=O)(=O)NC(CCCN=C(N)N)C(=O)N3CCC(C)CC3)cc(OC)c2c1` (stereo unspecified) it is 0.075 µM; for `CCC1CCN(C(=O)C(CCCNC(=N)N)NS(=O)(=O)c2ccc3c(c2)oc2ccccc23)CC1` (stereo unspecified) it is 0.3 µM. Next, `CC(=O)N1CCN(C(=O)C(CCCN=C(N)N)NS(=O)(=O)c2cccc3c(N(C)C)cccc23)CC1` (stereo unspecified): 3.5 µM; `CN(C)c1cccc2c(S(=O)(=O)NC(CCCN=C(N)N)C(=O)N3CC4CCCC(C4)C3)cccc12` (stereo unspecified): 10 µM. For `CC1CCN(C(=O)C(CCCN=C(N)N)NS(=O)(=O)c2cccc3ccccc23)CC1` (stereo unspecified), the IC50 came out at 4 µM. As for `CN(C)c1cccc2c(S(=O)(=O)NC(CCCN=C(N)N)C(=O)N3CCC(c4ccccc4)CC3)cccc12` (stereo unspecified), the IC50 worked out at 100 µM. `CCOc1cc2ccc(S(=O)(=O)NC(CCCN=C(N)N)C(=O)N3CCC(CC)CC3)cc2cc1OCC` (stereo unspecified): the IC50 was 5.5 µM.

Turning to `COc1cccc2c(S(=O)(=O)NC(CCCN=C(N)N)C(=O)N3CCC(C)CC3)cccc12` (stereo unspecified), the IC50 amounted to 0.3 µM. The figure for `CCC1CCN(C(=O)C(CCCNC(=N)N)NS(=O)(=O)c2ccc3c(c2)OCCCO3)CC1` (stereo unspecified) is 5 µM; for `CCN(CC)C(=O)C(CCCN=C(N)N)NS(=O)(=O)c1cccc2c(N(C)C)cccc12` (stereo unspecified) it is 55 µM. For the molecule `CCOc1cccc2c(S(=O)(=O)NC(CCCNC(=N)N)C(=O)N3CCC(CC)CC3)cccc12` (stereo unspecified), the IC50 amounted to 0.1 µM. The figure for `N=C(N)NCCCC(NS(=O)(=O)c1cccc2c1CCCC2)C(=O)N1CCOCC1` (stereo unspecified) is 6.5 µM; for `CCC1CCN(C(=O)C(CCCNC(=N)N)NS(=O)(=O)c2cccc3c(OC(C)C)cccc23)CC1` (stereo unspecified) it is 0.4 µM.

As to `CCCCN(C)C(=O)C(CCCNC(=N)N)NS(=O)(=O)c1cccc2c(N(C)C)cccc12` (stereo unspecified), the IC50 amounted to 2 µM.

Consider `CCC1CCN(C(=O)C(CCCNC(=N)N)NS(=O)(=O)c2cccc3c(C#N)cccc23)CC1` (stereo unspecified), for which the IC50 was found to be 6 µM. The figure for `CC1CN(C(=O)C(CCCN=C(N)N)NS(=O)(=O)c2cccc3c(N(C)C)cccc23)CC(C)O1` (stereo unspecified) is 20 µM. As to `CCC1CCN(C(=O)C(CCCN=C(N)N)NS(=O)(=O)c2ccc3ccc(O)cc3c2)CC1` (stereo unspecified), the IC50 turned out to be 6 µM.

As to `CCC1CCN(C(=O)C(CCCNC(=N)N)NS(=O)(=O)c2ccc3c(c2)CCCC3)CC1` (stereo unspecified), the IC50 was found to be 0.7 µM. Next, `COCCCNC(=O)C(CCCNC(=N)N)NS(=O)(=O)c1cccc2c(N(C)C)cccc12` (stereo unspecified): 60 µM; `CCC1CCN(C(=O)C(CCCN=C(N)N)NS(=O)(=O)c2cccc3c(C(=O)O)cccc23)CC1` (stereo unspecified): 1000 µM. Turning to `COc1cccc2cccc(S(=O)(=O)NC(CCCN=C(N)N)C(=O)N3CCC(C)CC3)c12` (stereo unspecified), the IC50 is 4 µM.

`CCC1CCN(C(=O)C(CCCN=C(N)N)NS(=O)(=O)c2ccc3cc(N(C)C)ccc3c2)CC1` (stereo unspecified): the IC50 was 0.3 µM. Regarding `CCCCNC(=O)C(CCCN=C(N)N)NS(=O)(=O)c1ccc2c(c1)CCCC2` (stereo unspecified), the IC50 was found to be 5 µM. On to `CCC1CCN(C(=O)C(CCCN=C(N)N)NS(=O)(=O)c2cccc3ccc(C)cc23)CC1` (stereo unspecified), for which the IC50 came to 1 µM. Next, `CC1CCN(C(=O)C(CCCN=C(N)N)NS(=O)(=O)c2ccc3ccccc3c2)CC1` (stereo unspecified): 4.5 µM; `CCC1CCN(C(=O)C(CCCN=C(N)N)NS(=O)(=O)c2cccc3c(O)cccc23)CC1` (stereo unspecified): 6 µM; `CCOCCNC(=O)C(CCCN=C(N)N)NS(=O)(=O)c1cccc2c(N(C)C)cccc12` (stereo unspecified): 5 µM. Next, `CN(C)c1cccc2c(S(=O)(=O)NC(CCCNC(=N)N)C(=O)NC3CCCCC3)cccc12` (stereo unspecified): 500 µM. As for `CCCCN(C)C(=O)C(CCCN=C(N)N)NS(=O)(=O)c1cccc2ccccc12` (stereo unspecified), the IC50 came out at 50 µM. The figure for `CCC1CCN(C(=O)C(CCCN=C(N)N)NS(=O)(=O)c2cccc3c2CCCC3)CC1` (stereo unspecified) is 0.5 µM; for `CCC1CCN(C(=O)C(CCCN=C(N)N)NS(=O)(=O)c2ccc3cc(OC)c(OC)cc3c2)CC1` (stereo unspecified) it is 0.15 µM; for `CN(C)c1cccc2c(S(=O)(=O)NC(CCCNC(=N)N)C(=O)N3Cc4ccccc4C3)cccc12` (stereo unspecified) it is 0.67 µM. For the molecule `CCC1CCN(C(=O)C(CCCN=C(N)N)NS(=O)(=O)c2ccc3c(c2)C(=O)c2ccccc2C3=O)CC1` (stereo unspecified), the IC50 is 1.5 µM. The figure for `CCC1CCN(C(=O)C(CCCNC(=N)N)NS(=O)(=O)c2cccc3c(N(C)C)cccc23)CC1` (stereo unspecified) is 0.1 µM; for `CCC1CCN(C(=O)C(CCCN=C(N)N)NS(=O)(=O)c2ccc3cc(OC(C)C)ccc3c2)CC1` (stereo unspecified) it is 0.8 µM. Next, `CC1CCN(C(=O)C(CCCN=C(N)N)NS(=O)(=O)c2ccc3c(c2)CCCC3)CC1` (stereo unspecified): 0.6 µM; `CCc1ccc2cc(S(=O)(=O)NC(CCCNC(=N)N)C(=O)N3CCC(CC)CC3)ccc2c1` (stereo unspecified): 0.7 µM; `CC1CCCCN1C(=O)C(CCCN=C(N)N)NS(=O)(=O)c1cccc2c(N(C)C)cccc12` (stereo unspecified): 1.3 µM. The figure for `CCCCN(C)C(=O)C(CCCNC(=N)N)NS(=O)(=O)c1ccc2ccccc2c1` (stereo unspecified) is 50 µM; for `CN(C)c1cccc2c(S(=O)(=O)NC(CCCNC(=N)N)C(=O)N3CCCC3)cccc12` (stereo unspecified) it is 3.3 µM; for `CN(C)c1cccc2c(S(=O)(=O)NC(CCCN=C(N)N)C(=O)N3CCC(C)(C)CC3)cccc12` (stereo unspecified) it is 8 µM.

With `CC1CCCN(C(=O)C(CCCNC(=N)N)NS(=O)(=O)c2cccc3c(N(C)C)cccc23)C1` (stereo unspecified), the IC50 is 6.5 µM. The figure for `CCCCN(CCCC)C(=O)C(CCCNC(=N)N)NS(=O)(=O)c1cccc2c(N(C)C)cccc12` (stereo unspecified) is 40 µM; for `N=C(N)NCCCC(NS(=O)(=O)c1ccc2c(c1)CCCC2)C(=O)N1CCCC1` (stereo unspecified) it is 7 µM. Turning to `N=C(N)NCCCC(NS(=O)(=O)c1cccc2ccccc12)C(=O)N1CCC(c2ccccc2)CC1` (stereo unspecified), the IC50 amounted to 100 µM. The figure for `CCC1CCN(C(=O)C(CCCNC(=N)N)NS(=O)(=O)c2cccc3c2oc2ccccc23)CC1` (stereo unspecified) is 0.2 µM; for `CCNC(=O)C(CCCN=C(N)N)NS(=O)(=O)c1cccc2c(N(C)C)cccc12` (stereo unspecified) it is 100 µM. Next, `CCC1CCN(C(=O)C(CCCN=C(N)N)NS(=O)(=O)c2ccc3ccccc3c2OC)CC1` (stereo unspecified): 0.4 µM. The figure for `CCC1CCN(C(=O)C(CCCNC(=N)N)NS(=O)(=O)c2cc(OC)c3cc(OC)ccc3c2)CC1` (stereo unspecified) is 0.1 µM; for `COc1cc2ccc(S(=O)(=O)NC(CCCN=C(N)N)C(=O)N3CCC(C)CC3)cc2cc1OC` (stereo unspecified) it is 0.15 µM.

As for `CC(C)C1CCN(C(=O)C(CCCN=C(N)N)NS(=O)(=O)c2cccc3c(N(C)C)cccc23)CC1` (stereo unspecified), the IC50 worked out at 1 µM. The figure for `CC(C)NC(=O)C(CCCN=C(N)N)NS(=O)(=O)c1cccc2c(N(C)C)cccc12` (stereo unspecified) is 1100 µM. The figure for `CN(C)c1cccc2c(S(=O)(=O)NC(CCCN=C(N)N)C(=O)N3CCCCCCC3)cccc12` (stereo unspecified) is 1 µM; for `CCCOc1cccc2c(S(=O)(=O)NC(CCCNC(=N)N)C(=O)N3CCC(CC)CC3)cccc12` (stereo unspecified) it is 0.5 µM; for `CCC1CCN(C(=O)C(CCCN=C(N)N)NS(=O)(=O)c2cccc3c([N+](=O)[O-])cccc23)CC1` (stereo unspecified) it is 1 µM. The figure for `CN(C)c1cccc2c(S(=O)(=O)NC(CCCNC(=N)N)C(=O)N3CCc4ccccc43)cccc12` (stereo unspecified) is 1 µM; for `C=CCNC(=O)C(CCCN=C(N)N)NS(=O)(=O)c1cccc2c(N(C)C)cccc12` (stereo unspecified) it is 10 µM.

In the case of `CN(C)c1cccc2c(S(=O)(=O)NC(CCCNC(=N)N)C(=O)NCC3CCCCC3)cccc12` (stereo unspecified), the IC50 was determined as 40 µM. The figure for `COc1ccc2ccc(S(=O)(=O)NC(CCCN=C(N)N)C(=O)N3CCC(C)CC3)cc2c1` (stereo unspecified) is 0.1 µM.

As for `CN(C)c1cccc2c(S(=O)(=O)NC(CCCNC(=N)N)C(=O)N3CCC(C(C)(C)C)CC3)cccc12` (stereo unspecified), the IC50 was found to be 2 µM.

With `CN1CCN(C(=O)C(CCCN=C(N)N)NS(=O)(=O)c2cccc3c(N(C)C)cccc23)CC1` (stereo unspecified), the IC50 came to 2 µM. On to `CN(C)c1cccc2c(S(=O)(=O)NC(CCCNC(=N)N)C(=O)N3CCOCC3)cccc12` (stereo unspecified), for which the IC50 was found to be 0.6 µM.

Turning to `CCCC1CCN(C(=O)C(CCCN=C(N)N)NS(=O)(=O)c2cccc3c(N(C)C)cccc23)CC1` (stereo unspecified), the IC50 came to 1 µM.

As to `CCCCNC(=O)C(CCCNC(=N)N)NS(=O)(=O)c1cccc2ccccc12` (stereo unspecified), the IC50 was 50 µM.
